The values below come from ChEMBL document CHEMBL4152188, “Design, synthesis and biological evaluation of C(4) substituted monobactams as antibacterial agents against multidrug-resistant Gram-negative bacteria” (Eur J Med Chem, 2018).

Values after ≈ are worked out from the molar mass of the structure shown.

Series [1] is described as follows: Elimination half life in human liver microsomes at 0.1 uM pre-incubated with compound followed by NADPH addition and measured after 60 mins by LC-MS/MS analysis. To be noted: read-out: beta t1/2. In kind it is ADME, microsome. (In general: Microsomes from liver hold many membrane-bound enzymes, among them those of drug oxidation.)
Series [2] can be described thus: Elimination half life in mouse liver microsomes at 0.1 uM pre-incubated with compound followed by NADPH addition and measured after 60 mins by LC-MS/MS analysis. In kind it is ADME, microsome. The following applies: read-out: beta t1/2.
Series [3] deals with Escherichia coli. Nature of the series: Antibacterial activity against extended-spectrum beta-lactamase producing Escherichia coli isolate 209285 after 18 hrs by CLSI broth microdilution method. The following applies: isolate 209285, 18 h. In kind it is functional. On the technique in general: Broth dilution looks for growth in wells or tubes with falling amounts of substance.

The subject of series [4] is Escherichia coli. The experiment in a line: Antibacterial activity against extended-spectrum beta-lactamase producing Escherichia coli isolate 106342 after 18 hrs by CLSI broth microdilution method. In kind it is functional. The following applies: isolate 106342, 18 h.
Series [5] relates to Escherichia coli. The experiment in a line: Antibacterial activity against extended-spectrum beta-lactamase producing Escherichia coli isolate 106342 after 18 hrs in presence of BPL by CLSI broth microdilution method. To be noted: isolate 106342, 18 h. In kind it is functional. The essentials:
(§1)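 CLSI broth microdilution against clinical isolates (ESBL E. coli, KPC-2 MDR K. pneumoniae, IMP-4 MDR P. aeruginosa; five per species). Iron limitation: Mueller-Hinton broth supplemented with 16 mg/liter 2,2'-bipyridyl to complex iron and induce iron uptake systems. Read-out: MIC.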

Series [6] concerns Escherichia coli. Nature of the series: Selectivity index, ratio of MIC for against extended-spectrum beta-lactamase producing Escherichia coli isolate 106342 to MIC for extended-spectrum beta-lactamase producing Escherichia coli isolate 106342 in presence of BPL. In kind it is functional.
Series [7] deals with Klebsiella pneumoniae. Nature of the series: Antibacterial activity against KPC-2 producing Klebsiella pneumoniae isolate 212423 after 18 hrs in presence of BPL by CLSI broth microdilution method. To be noted: isolate 212423, 18 h. In kind it is functional. In short, it runs like this:
as §1

In series [8] the test system is Klebsiella pneumoniae. Nature of the series: Selectivity index, ratio of MIC for against KPC-2 producing Klebsiella pneumoniae isolate 212423 to MIC for against KPC-2 producing Klebsiella pneumoniae isolate 212423 in presence of BPL. In kind it is functional.
The test system of series [9] is Klebsiella pneumoniae. The experiment in a line: Antibacterial activity against KPC-2 producing Klebsiella pneumoniae isolate 209735 after 18 hrs in presence of BPL by CLSI broth microdilution method. In kind it is functional. The following applies: isolate 209735, 18 h. The essentials: as §1
The test system of series [10] is Klebsiella pneumoniae. The experiment in a line: Antibacterial activity against KPC-2 producing Klebsiella pneumoniae isolate 212232 after 18 hrs by CLSI broth microdilution method. In kind it is functional. The following applies: isolate 212232, 18 h.
Series [11] deals with Klebsiella pneumoniae. The experiment in a line: Antibacterial activity against KPC-2 producing Klebsiella pneumoniae isolate 212232 after 18 hrs in presence of BPL by CLSI broth microdilution method. In kind it is functional. To be noted: isolate 212232, 18 h. The essentials: as §1
Series [12] has as its system Klebsiella pneumoniae. Nature of the series: Selectivity index, ratio of MIC for against KPC-2 producing Klebsiella pneumoniae isolate 212232 to MIC for against KPC-2 producing Klebsiella pneumoniae isolate 212232 in presence of BPL. In kind it is functional.
In series [13] the test system is Klebsiella pneumoniae. Nature of the series: Antibacterial activity against KPC-2 producing Klebsiella pneumoniae isolate 212229 after 18 hrs by CLSI broth microdilution method. In kind it is functional. The following applies: isolate 212229, 18 h.
The subject of series [14] is Pseudomonas aeruginosa. The experiment in a line: Antibacterial activity against IMP-4 producing Pseudomonas aeruginosa isolate 212886 after 18 hrs in presence of BPL by CLSI broth microdilution method. In kind it is functional. The following applies: isolate 212886, 18 h. In short, it runs like this:
as §1

The test system of series [15] is Pseudomonas aeruginosa. Nature of the series: Antibacterial activity against IMP-4 producing Pseudomonas aeruginosa isolate 209471 after 18 hrs by CLSI broth microdilution method. In kind it is functional. The following applies: isolate 209471, 18 h.
The test system of series [16] is Pseudomonas aeruginosa. Nature of the series: Selectivity index, ratio of MIC for against IMP-4 producing Pseudomonas aeruginosa isolate 209471 to MIC for against IMP-4 producing Pseudomonas aeruginosa isolate 209471 in presence of BPL. In kind it is functional.
Series [17] deals with Pseudomonas aeruginosa. Nature of the series: Antibacterial activity against IMP-4 producing Pseudomonas aeruginosa isolate 208247 after 18 hrs by CLSI broth microdilution method. In kind it is functional. The following applies: isolate 208247, 18 h.

As for `CC(C)C(O/N=C(\C(=O)N[C@@H]1C(=O)N(S(=O)(=O)O)[C@@H]1Cn1cc(COCc2cc(=O)c(O)cn2O)nn1)c1csc(N)n1)c1cc(=O)c(O)cn1O` (stereo partly drawn), the half-life at 0.1 µM in series [1] stood at 80.1 min; in series [2], 77.4 min. Moreover, the minimal inhibitory concentration (MIC) with Escherichia coli [3] was 16 µg/mL (≈ 20.9 µM); against Escherichia coli [4] it was 16 µg/mL (≈ 20.9 µM); with Escherichia coli [5], 8 µg/mL; with Klebsiella pneumoniae [7] it was 0.25 µg/mL; in the series with Klebsiella pneumoniae [9], 0.25 µg/mL; with Klebsiella pneumoniae [10], 2 µg/mL (≈ 2.61 µM). In addition, the minimal inhibitory concentration (MIC) was 0.25 µg/mL in the series on Klebsiella pneumoniae [11]; 2 µg/mL (≈ 2.61 µM) in the series with Klebsiella pneumoniae [13]; 1 µg/mL in the series with Pseudomonas aeruginosa [14]; 8 µg/mL (≈ 10.4 µM) against Pseudomonas aeruginosa [15]; 4 µg/mL (≈ 5.22 µM) against Pseudomonas aeruginosa [17]. Moreover, the “Selectivity Index” value with Escherichia coli [6] is 2; in the series with Klebsiella pneumoniae [8], 8; in the series on Klebsiella pneumoniae [12], 8; in the series with Pseudomonas aeruginosa [16], 4.
For `CC(C)C(O/N=C(\C(=O)N[C@@H]1C(=O)N(S(=O)(=O)O)[C@@H]1CCl)c1csc(N)n1)c1cc(=O)c(O)cn1O` (stereo partly drawn), the results for the half-life at 0.1 µM in series [1] and in series [2] were 189 min and 72.3 min, respectively. Also, the minimal inhibitory concentration (MIC) was 0.5 µg/mL (≈ 0.885 µM) against Escherichia coli [3]; 1 µg/mL (≈ 1.77 µM) against Escherichia coli [4]; 0.25 µg/mL in the series with Escherichia coli [5]; 0.5 µg/mL in the series with Klebsiella pneumoniae [7]; 8 µg/mL with Klebsiella pneumoniae [9]; 2 µg/mL (≈ 3.54 µM) in the series with Klebsiella pneumoniae [10]. In addition, the minimal inhibitory concentration (MIC) came out at 0.5 µg/mL in the series with Klebsiella pneumoniae [11]; 0.5 µg/mL (≈ 0.885 µM) in the series on Klebsiella pneumoniae [13]; 8 µg/mL in the series on Pseudomonas aeruginosa [14]; 8 µg/mL (≈ 14.2 µM) in the series on Pseudomonas aeruginosa [15]; 8 µg/mL (≈ 14.2 µM) with Pseudomonas aeruginosa [17]. The “Selectivity Index” value with Escherichia coli [6] was determined as 4; in the series with Klebsiella pneumoniae [8], 1; with Klebsiella pneumoniae [12], 4; in the series on Pseudomonas aeruginosa [16], 2.
Take `CC(C)C(O/N=C(\C(=O)N[C@@H]1C(=O)N(S(=O)(=O)O)C12CCCC2)c1csc(N)n1)c1cc(=O)c(O)cn1O` (stereo partly drawn): the values for the half-life at 0.1 µM in series [1] and in series [2] were 271 min and 375 min, respectively. For the same compound, the minimum inhibitory concentration (MIC) in the series with Escherichia coli [3] was 0.5 µg/mL (≈ 0.876 µM); against Escherichia coli [4], 0.5 µg/mL (≈ 0.876 µM); in the series on Escherichia coli [5] it was 0.25 µg/mL; in the series on Klebsiella pneumoniae [7], 0.5 µg/mL; in the series on Klebsiella pneumoniae [9], 0.25 µg/mL; against Klebsiella pneumoniae [10], 1 µg/mL (≈ 1.75 µM). Also, the MIC in the series with Klebsiella pneumoniae [11] worked out at 0.06 µg/mL; with Klebsiella pneumoniae [13] it was 1 µg/mL (≈ 1.75 µM); in the series on Pseudomonas aeruginosa [14], 8 µg/mL; in the series on Pseudomonas aeruginosa [15] it was 16 µg/mL (≈ 28 µM); in the series on Pseudomonas aeruginosa [17], 16 µg/mL (≈ 28 µM). Also, the “Selectivity Index” value in the series with Escherichia coli [6] was 2; with Klebsiella pneumoniae [8], 4; in the series with Klebsiella pneumoniae [12], 16; in the series on Pseudomonas aeruginosa [16], 1.
For `CC(C)C(O/N=C(\C(=O)N[C@@H]1C(=O)N(S(=O)(=O)O)[C@@H]1COC(N)=O)c1csc(N)n1)c1cc(=O)c(O)cn1O` (stereo partly drawn), the half-life at 0.1 µM is 176 min in series [1] and 616 min in series [2]. Further, the MIC with Escherichia coli [3] came out at 0.5 µg/mL (≈ 0.848 µM); against Escherichia coli [4], 0.5 µg/mL (≈ 0.848 µM); in the series with Escherichia coli [5] it was 0.25 µg/mL; in the series with Klebsiella pneumoniae [7], 0.5 µg/mL; with Klebsiella pneumoniae [9], 8 µg/mL; against Klebsiella pneumoniae [10], 1 µg/mL (≈ 1.7 µM). Besides, the MIC in the series on Klebsiella pneumoniae [11] is 0.25 µg/mL; against Klebsiella pneumoniae [13], 1 µg/mL (≈ 1.7 µM); in the series with Pseudomonas aeruginosa [14], 4 µg/mL; in the series on Pseudomonas aeruginosa [15], 8 µg/mL (≈ 13.6 µM); in the series on Pseudomonas aeruginosa [17], 4 µg/mL (≈ 6.78 µM). Also, the “Selectivity Index” value with Escherichia coli [6] is given as 2; with Klebsiella pneumoniae [8] it was 2; in the series with Klebsiella pneumoniae [12] it was 4; in the series on Pseudomonas aeruginosa [16], 1.

In general, MIC refers to the lowest concentration that inhibits growth of the organism.
